In data set [1] the test system is Homo sapiens. Put plainly: Terminal half life in cancer patient assessed as total radioactivity at 2 mg, iv administered as bolus infusion for 2 to 5 mins by LC-MS/MS analysis/liquid scintillation counting. Format: ADME, organism-based. Particulars: in vivo. Summed up: (§1)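 Six patients with advanced solid tumours got one ~2 mg (~80 µCi) 14C-eribulin IV bolus over 2-5 min. Venous blood was drawn into lithium heparin pre-dose, at end of infusion and 5 min-168 h after, then spun 2,000 g, 4 °C, 15 min. Plasma was counted in duplicate by LSC with quench correction. Non-compartmental analysis; dose-normalised values use actual administered dose.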

Data set [2] has as its system Homo sapiens. Briefly: AUC (0 to infinity) in cancer patient assessed as total radioactivity at 2 mg, iv administered as bolus infusion for 2 to 5 mins by LC-MS/MS analysis/liquid scintillation counting. Format: ADME, organism-based, Plasma. Further details: dose 2 mg, time infinity, route intravenous. Particulars: in vivo. An outline of the steps:
as §1

The nature of data set [3]: Drug excretion in cancer patient feces at 80 uCi, iv administered as bolus infusion for 2 to 5 mins after 168 hrs by liquid scintillation counting. The format is ADME, organism-based. As to conditions: human, in vivo. Summed up:
(§2)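 Patients had one ~2 mg (~80 µCi) 14C-eribulin IV bolus over 2-5 min. Urine was pooled over 6 h periods to 48 h, then every 24 h. All faeces were collected and homogenised. Collection ran to day 8, or longer until daily recovery was <1% of administered activity (faeces up to 312 h). Faeces were solubilised and decolourised, then LSC counted with quench correction, as percentage of administered activity.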

In data set [4] the test system is Homo sapiens. Briefly: Toxicity against cancer patient assessed as mortality at 80 uCi, iv administered as bolus infusion for 2 to 5 mins. The format is organism-based. As to conditions: in vivo.
Data set [5] has as its system Homo sapiens. Put plainly: AUC (0 to t) in cancer patient assessed as total radioactivity at 2 mg, iv administered as bolus infusion for 2 to 5 mins by LC-MS/MS analysis/liquid scintillation counting. The format is ADME, organism-based, Plasma. As to conditions: in vivo. An outline of the steps: as §1
Data set [6] deals with Homo sapiens. Put plainly: Dose-normalized Cmax in cancer patient plasma assessed as total radioactivity at 2 mg, iv administered as bolus infusion for 2 to 5 mins by LC-MS/MS analysis/liquid scintillation counting. Format: ADME, organism-based. Particulars: in vivo. Summed up:
as §1

In data set [7] the test system is Homo sapiens. Briefly: Dose-normalized AUC (0 to infinity) in cancer patient plasma assessed as total radioactivity at 2 mg, iv administered as bolus infusion for 2 to 5 mins by LC-MS/MS analysis/liquid scintillation counting. Format: ADME, organism-based. As to conditions: in vivo. An outline of the steps:
as §1

A short description of data set [8]: Drug excretion in cancer patient feces at 80 uCi, iv administered as bolus infusion for 2 to 5 mins after 312 hrs by liquid scintillation counting. The format is ADME, organism-based. As to conditions: human, in vivo. Summed up: as §2
Data set [9] relates to Homo sapiens. Briefly: Cmax in cancer patient plasma assessed as total radioactivity at 2 mg, iv administered as bolus infusion for 2 to 5 mins by LC-MS/MS analysis/liquid scintillation counting. The format is ADME, organism-based. As to conditions: in vivo. More on the design: dose 2 mg, route intravenous. An outline of the steps: as §1
A short description of data set [10]: Drug excretion in cancer patient urine at 80 uCi, iv administered as bolus infusion for 2 to 5 mins after 312 hrs by liquid scintillation counting. Format: ADME, organism-based. Particulars: human, in vivo. An outline of the steps:
as §2

For data set [11], the system named is Homo sapiens. Put plainly: Dose-normalized AUC (0 to t) in cancer patient plasma assessed as total radioactivity at 2 mg, iv administered as bolus infusion for 2 to 5 mins by LC-MS/MS analysis/liquid scintillation counting. The format is ADME, organism-based. As to conditions: in vivo. An outline of the steps:
as §1

A short description of data set [12]: Drug excretion in cancer patient urine at 80 uCi, iv administered as bolus infusion for 2 to 5 mins after 168 hrs by liquid scintillation counting. Format: ADME, organism-based. As to conditions: human, in vivo. Summed up: as §2
The subject of data set [13] is Homo sapiens. Put plainly: Toxicity against cancer patient assessed as severe adverse event at 80 uCi, iv administered as bolus infusion for 2 to 5 mins. Format: organism-based. As to conditions: in vivo.
Data set [14] can be described thus: Clearance in cancer patient at 2 mg, iv administered as bolus infusion for 2 to 5 mins by LC-MS/MS analysis. Format: ADME, organism-based. As to conditions: human, in vivo. An outline of the steps:
(§3)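 Six patients with advanced solid tumours received a single ~2 mg (~80 µCi) 14C-eribulin IV bolus over 2-5 min. Plasma was sampled from pre-dose to 168 h after end of infusion, using lithium-heparin tubes centrifuged at 4 °C. Eribulin was quantified by validated LC-MS/MS (m/z 730→712) and corrected ×2.03 for total eribulin. CL, CLr and Vz came from non-compartmental analysis. Values are mean ± SD, n=6.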

The test system of data set [15] is Homo sapiens. Briefly: Dose-normalized Cmax in cancer patient plasma at 2 mg, iv administered as bolus infusion for 2 to 5 mins by LC-MS/MS analysis/liquid scintillation counting. Format: ADME, organism-based. Particulars: in vivo. An outline of the steps: (§4)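 Single ~2 mg (~80 µCi) 14C-eribulin IV bolus over 2-5 min in 6 cancer patients; actual doses were 1.75-3.01 mg. Plasma eribulin was measured by LC-MS/MS and total radioactivity by liquid scintillation counting with quench correction. Cmax, AUC0-t and AUC0-∞ came from non-compartmental analysis and were divided by the actual dose. TRA AUC0-∞ used n=5.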

Data set [16] can be described thus: Drug excretion in patient urine assessed as unchanged compound level at 0.25 to 1.4 mg/m2 administered 1 hr, iv infusion after 72 hrs. Format: ADME, organism-based. As to conditions: human, read-out: Drug excretion.
Data set [17] deals with Homo sapiens. Put plainly: Dose-normalized AUC (0 to t) in cancer patient plasma at 2 mg, iv administered as bolus infusion for 2 to 5 mins by LC-MS/MS analysis/liquid scintillation counting. Format: ADME, organism-based. Particulars: in vivo. Summed up: as §4
Data set [18] in a line: Terminal half life in breast cancer patient. Particulars: human, in vivo; read-out: beta t1/2 (converted). The format is ADME, organism-based.
Data set [19] relates to Homo sapiens. Briefly: Dose-normalized AUC (0 to infinity) in cancer patient plasma at 2 mg, iv administered as bolus infusion for 2 to 5 mins by LC-MS/MS analysis/liquid scintillation counting. Format: ADME, organism-based. Particulars: in vivo. An outline of the steps: as §4
Data set [20] has as its system Homo sapiens. Put plainly: Drug excretion in cancer patient treated with [14C]eribulin acetate at 2 mg, iv administered as bolus infusion for 2 to 5 mins after 312 hrs by LC-MS/MS analysis. The format is ADME, organism-based. As to conditions: in vivo. Summed up: (§5)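 Patients got a ~2 mg (~80 µCi) 14C-eribulin IV bolus over 2-5 min. Urine was collected in 6 h periods to 48 h, then in 24 h periods. All faeces were collected and homogenised until daily recovery was <1% of dose; four patients continued to 312 h. Unchanged eribulin was measured by LC-MS/MS (faeces 0.1–25 µg/g) and total radioactivity by LSC. Results are % of the administered dose, mean ± SD.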

Data set [21] deals with Homo sapiens. Briefly: Apparent volume of distribution in the terminal phase in cancer patient at 2 mg, iv administered as bolus infusion for 2 to 5 mins by LC-MS/MS analysis. The format is ADME, organism-based. As to conditions: in vivo. Summed up: as §3
The nature of data set [22]: Drug excretion in patient urine assessed as unchanged compound at 0.25 to 4 mg/m2 administered 1 hr, iv infusion every 21 days after 72 hrs. Format: ADME, organism-based. As to conditions: human, read-out: Drug excretion.
Data set [23] can be described thus: Renal clearance in cancer patient at 2 mg, iv administered as bolus infusion for 2 to 5 mins by LC-MS/MS analysis. The format is ADME, organism-based, Kidney. As to conditions: human, in vivo. Summed up: as §3
For data set [24], the system named is Homo sapiens. Put plainly: Drug excretion in cancer patient treated with [14C]eribulin acetate at 2 mg, iv administered as bolus infusion for 2 to 5 mins after 168 hrs by LC-MS/MS analysis. Format: ADME, organism-based. Particulars: in vivo. Summed up:
as §5

Each structure is given as a SMILES string.

For the compound `C=C1C[C@@H]2CC[C@@]34C[C@H]5O[C@H]6[C@@H](O3)[C@H]3O[C@H](CC[C@@H]3O[C@H]6[C@H]5O4)CC(=O)C[C@@H]3[C@@H](OC)[C@@H](C[C@H](O)CN)O[C@H]3C[C@H]3O[C@@H](CC[C@@H]1O2)C[C@@H](C)C3=C.CC(=O)O`, in the data set on Homo sapiens [1], the “beta t1/2” value is 42.3 h. In addition, the AUC in the data set on Homo sapiens [2] was 753 ng.Eq.hr/ml. Besides, the Drug excretion in data set [3] amounted to 77.6%; in data set [8], 81.5%; in data set [10], 8.9%; in data set [12], 8.9%. In addition, the Activity result in the data set on Homo sapiens [4] and in the data set on Homo sapiens [13] was “Non-toxic” throughout. Further, the AUCt with Homo sapiens [5] amounted to 568 ng.Eq.hr/ml. In addition, the Cmax/dose in the data set with Homo sapiens [6] amounted to 224 ngequiv/ml/mg. The AUC/dose with Homo sapiens [7] is 357 ngequiv.hr/ml/mg. In addition, in the data set with Homo sapiens [9], the Cmax came out at 449 ng.Eq/ml. The AUCt/dose in the data set with Homo sapiens [11] turned out to be 269 ngequiv.hr/ml/mg.

For the compound `C=C1C[C@@H]2CC[C@@]34C[C@H]5O[C@H]6[C@@H](O3)[C@H]3O[C@H](CC[C@@H]3O[C@H]6[C@H]5O4)CC(=O)C[C@@H]3[C@@H](OC)[C@@H](C[C@H](O)CN)O[C@H]3C[C@H]3O[C@@H](CC[C@@H]1O2)C[C@@H](C)C3=C.CS(=O)(=O)O` [ERIBULIN MESYLATE], in data set [14], the clearance is 65.5 mL/min. In addition, the Cmax/dose in the data set with Homo sapiens [15] amounted to 222 ng/mL/mg. Besides, the dose excreted at 72 h in data set [16] amounted to 5%; in data set [22], 7%. For the same compound, the AUCt/dose with Homo sapiens [17] was 301 ng·h/mL/mg. The half-life in data set [18] is 2160 min. For the same compound, the AUC/dose in the data set with Homo sapiens [19] was found to be 328 ng·h/mL/mg. Also, the Drug excretion in the data set on Homo sapiens [20] is on record as 68.6%; in the data set with Homo sapiens [24] it was 68%. For the same compound, in the data set with Homo sapiens [21], the Vz/F stood at 247 L. The CL renal in data set [23] is 5 mL/min.

The term clearance denotes the volume of plasma or blood freed of the substance per unit of time. A higher clearance goes with efficient removal.

Values taken from ChEMBL document CHEMBL3526070, “Mass balance study of [¹⁴C]eribulin in patients with advanced solid tumors” (Drug Metab Dispos, 2012).
